Laboratory results published in ChEMBL document CHEMBL1144035, “Synthesis, cytostatic and anti-HCV activity of 6-(N-substituted aminomethyl)-, 6-(O-substituted hydroxymethyl)- and 6-(S-substituted sulfanylmethyl)purine nucleosides” (Bioorg Med Chem, 2008).
Calls of active or inactive are those of the source. No cut-off for these calls is given here.

Assays:
L1210 = assay: Cytostatic activity in mouse L1210 cells assessed as inhibition of cell growth after 72 hrs; format: functional, cell-based; conditions: for IC50: L1210, 72 h
How it was run: (§1)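 Cultures from ATCC lines: mouse leukaemia L1210 (CCL 219), human promyelocytic leukaemia HL60 (CCL 240) and human T-lymphoblastoid CCRF-CEM (CCL 119). Growth inhibition was estimated from the cell count in a haematological analyzer (haemocytometer).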

CCRF-CEM [1] = assay: Cytostatic activity in human CCRF-CEM cells assessed as inhibition of cell growth after 72 hrs; format: functional, cell-based; how it was run: as §1
[2] = Cytotoxicity against human Huh7 cells after 3 days by MTT method; format: functional; conditions: Huh-7, 72 h
How it was run: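 Cellular toxicity was read by MTT in Huh-7 cells carrying the con-1 HCV replicon, in duplicate (N = 2).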

HeLa = assay: Cytostatic activity in human HeLa S3 cells assessed as inhibition of cell growth after 48 hrs by XTT assay; format: functional, cell-based
HL-60 [3] = assay: Cytostatic activity in human HL60 cells assessed as inhibition of cell growth after 72 hrs by XTT assay; format: functional, cell-based; conditions: HL-60, 72 h
HL-60 [4] = assay: Cytostatic activity in human HL60 cells assessed as inhibition of cell growth after 72 hrs; format: functional, cell-based; conditions: for IC50: HL-60, 72 h; how it was run: as §1
Hepatitis C virus = assay: Antiviral activity against Hepatitis C virus 1b after 3 days; format: functional, organism-based, Hepacivirus hominis; conditions: genotype 1b, 72 h
CCRF-CEM [5] = assay: Cytostatic activity in human CCRF-CEM cells assessed as inhibition of cell growth after 72 hrs by XTT assay; format: functional, cell-based
MT4 = assay: Cytotoxicity against human MT4 cells after 4 days; format: functional; conditions: MT4, 96 h
How it was run: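 Cellular toxicity was measured in MT-4 cells, N = 2.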

SMILES	IC50 (L1210) [µM]	IC50 (CCRF-CEM [1]) [µM]	CC50 [2] [µM]	Activity (HeLa)	IC50 (HL-60 [3]) [µM]	IC50 (HL-60 [4]) [µM]	EC50 (Hepatitis C virus) [µM]	Activity (L1210)	Activity (CCRF-CEM [1])	Activity (HL-60 [4])	IC50 (CCRF-CEM [5]) [µM]	CC50 (MT4) [µM]
CN(Cc1ccccc1)Cc1ncnc2c1ncn2[C@@H]1O[C@H](CO)[C@@H](O)[C@H]1O	4.8	20.3	9	inactive	2.4	5.6	9					
O=C1CCCN1Cc1ncnc2c1ncn2[C@@H]1O[C@H](CO)[C@@H](O)[C@H]1O			45	inactive			14	inactive	inactive	inactive		
OC[C@H]1O[C@@H](n2cnc3c(CN4CCSC4)ncnc32)[C@H](O)[C@@H]1O	7.8	19.6	21	inactive	3.12	5.2	7					
C[C@@]1(O)[C@H](O)[C@@H](CO)O[C@H]1n1cnc2c(N)ncnc21			> 100	inactive			0.23					
CC(C)N(Cc1ncnc2c1ncn2[C@@H]1O[C@H](CO)[C@@H](O)[C@H]1O)C(C)C	17		18	inactive		13	3		inactive			
O=c1ccn(Cc2ncnc3c2ncn3[C@@H]2O[C@H](CO)[C@@H](O)[C@H]2O)cc1			> 100	inactive			> 100	inactive	inactive	inactive		
CC(=O)NNCc1ncnc2c1ncn2[C@@H]1O[C@H](CO)[C@@H](O)[C@H]1O		18	> 250	inactive	11.4	6.6	65	inactive			10.3	
CC(=O)N(C)Cc1ncnc2c1ncn2[C@@H]1O[C@H](CO)[C@@H](O)[C@H]1O			> 100	inactive			> 100	inactive	inactive	inactive		
OC[C@H]1O[C@@H](n2cnc3c(CSc4ccccn4)ncnc32)[C@H](O)[C@@H]1O			> 100	inactive			44	inactive	inactive	inactive		> 100
OC[C@H]1O[C@@H](n2cnc3c(CSc4ccccc4)ncnc32)[C@H](O)[C@@H]1O			> 100	inactive			> 100	inactive	inactive	inactive		
OC[C@H]1O[C@@H](n2cnc3c(CN4CCOCC4)ncnc32)[C@H](O)[C@@H]1O			> 250	inactive		13	186	inactive	inactive			
O=c1ccccn1Cc1ncnc2c1ncn2[C@@H]1O[C@H](CO)[C@@H](O)[C@H]1O			> 100	inactive			91	inactive	inactive	inactive		
OC[C@H]1O[C@@H](n2cnc3c(CSc4nc5ccccc5s4)ncnc32)[C@H](O)[C@@H]1O			> 100	inactive			> 100	inactive	inactive	inactive		
OC[C@H]1O[C@@H](n2cnc3c(COc4ccccn4)ncnc32)[C@H](O)[C@@H]1O		16.6	> 250	inactive	14.3	12	> 250	inactive			10.8	
CC(=O)N(Cc1ncnc2c1ncn2[C@@H]1O[C@H](CO)[C@@H](O)[C@H]1O)C1CCCCC1			> 100	inactive			> 100	inactive	inactive	inactive		
CC(=O)N(Cc1ccccc1)Cc1ncnc2c1ncn2[C@@H]1O[C@H](CO)[C@@H](O)[C@H]1O			> 100	inactive			> 100	inactive	inactive	inactive		
CC(=O)N(Cc1ncnc2c1ncn2[C@@H]1O[C@H](CO)[C@@H](O)[C@H]1O)C1CC1			> 100	inactive			> 100	inactive	inactive	inactive		
OC[C@H]1O[C@@H](n2cnc3c(COc4ccccc4)ncnc32)[C@H](O)[C@@H]1O			> 100	inactive			> 100	inactive		inactive		
O=C(O)CNCc1ncnc2c1ncn2[C@@H]1O[C@H](CO)[C@@H](O)[C@H]1O			> 100	inactive			87	inactive	inactive	inactive		
OC[C@H]1O[C@@H](n2cnc3c(CS)ncnc32)[C@H](O)[C@@H]1O			54	inactive	1.2	3.5	39	inactive	inactive			
OC[C@H]1O[C@@H](n2cnc3c(CS)ncnc32)C[C@@H]1O			41	inactive			20	inactive	inactive	inactive		
CN(C)Cc1ncnc2c1ncn2[C@@H]1O[C@H](CO)[C@@H](O)[C@H]1O	5.1		> 100	inactive		4	41		inactive			
OC[C@H]1O[C@@H](n2cnc3c(Cn4cccn4)ncnc32)[C@H](O)[C@@H]1O			> 250	inactive			62	inactive	inactive	inactive		48
CC(=O)N(Cc1ncnc2c1ncn2[C@H]1C[C@H](O)[C@@H](CO)O1)C1CCCCC1			> 100	inactive			20	inactive	inactive	inactive		> 100
O=c1[nH]c(=O)n([C@H]2C[C@H](O)[C@@H](CO)O2)cc1F [FLOXURIDINE]	0.012			inactive								
OCc1ncnc2c1ncn2[C@@H]1O[C@H](CO)[C@@H](O)[C@H]1O		0.15		inactive		0.01						
O=C(O)CSCc1ncnc2c1ncn2[C@@H]1O[C@H](CO)[C@@H](O)[C@H]1O			> 100	inactive			> 100	inactive	inactive	inactive		
OC[C@H]1O[C@@H](n2cnc3c(CN4CCCCC4)ncnc32)[C@H](O)[C@@H]1O	12.2		87	inactive		6.9	42		inactive			
